In ChEMBL document CHEMBL2150871, “Design, synthesis and biological evaluation of new peptide-based ureas and thioureas as potential antagonists of the thrombin receptor PAR1” (Eur J Med Chem, 2012):

Molecular target: T1, Proteinase-activated receptor 1 (Homo sapiens) (UniProt P25116)
T1 sequence (whole entry): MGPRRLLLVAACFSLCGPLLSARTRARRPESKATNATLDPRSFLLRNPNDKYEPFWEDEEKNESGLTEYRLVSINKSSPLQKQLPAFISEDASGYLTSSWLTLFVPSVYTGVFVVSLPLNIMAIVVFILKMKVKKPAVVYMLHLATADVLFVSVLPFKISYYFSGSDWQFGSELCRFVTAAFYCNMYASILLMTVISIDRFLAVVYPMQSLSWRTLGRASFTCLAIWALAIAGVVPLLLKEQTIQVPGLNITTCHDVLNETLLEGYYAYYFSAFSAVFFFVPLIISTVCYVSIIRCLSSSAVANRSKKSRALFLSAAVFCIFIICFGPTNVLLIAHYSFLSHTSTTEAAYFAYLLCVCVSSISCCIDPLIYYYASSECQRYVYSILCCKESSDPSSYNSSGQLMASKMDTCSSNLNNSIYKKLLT
Test: Antagonist activity at PAR1 in human platelets assessed as inhibition of SFLLRN-induced aggregation at 10 uM after 5 mins relative to vehicle-treated control
Type: functional
Method in brief: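 Human donors who had taken no platelet-altering drugs for two weeks gave venous blood into 3.2% buffered citrate. Spun at 250×g for 7 min to give PRP, then 900×g for 10 min to give PPP, which served as optical reference and diluent. Diluted PRP was preincubated 5 min at 37 °C with compound or DMSO vehicle, then challenged with SFLLRN. Maximal optical aggregation at 5 min was compared with SFLLRN/vehicle to give % inhibition.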

inhibition: 98%
Compound: NCC[C@H](NC(=O)[C@H](Cc1ccc(F)c(F)c1)NC(=O)Nc1ccc2c(CN3CCCC3)nn(Cc3c(Cl)cccc3Cl)c2c1)C(=O)NCc1ccccc1
